Assay results: ChEMBL document CHEMBL1122621, “Antihypertensive activities of phenyl aminoethyl sulfides, a class of synthetic substrates for dopamine beta-hydroxylase” (J Med Chem, 1984)

Experiments:
monoamine oxidase (MAO) = molecular target: T1, monoamine oxidase (MAO) (Bos taurus, UniProt P21398+P56560); assay: Compound was evaluated as substrate for monoamine oxidase (MAO) from bovine […] and the enzymatic kinetic constant was reported as Km; format: protein assay; details: cattle
T1 sequence (P56560 whole entry): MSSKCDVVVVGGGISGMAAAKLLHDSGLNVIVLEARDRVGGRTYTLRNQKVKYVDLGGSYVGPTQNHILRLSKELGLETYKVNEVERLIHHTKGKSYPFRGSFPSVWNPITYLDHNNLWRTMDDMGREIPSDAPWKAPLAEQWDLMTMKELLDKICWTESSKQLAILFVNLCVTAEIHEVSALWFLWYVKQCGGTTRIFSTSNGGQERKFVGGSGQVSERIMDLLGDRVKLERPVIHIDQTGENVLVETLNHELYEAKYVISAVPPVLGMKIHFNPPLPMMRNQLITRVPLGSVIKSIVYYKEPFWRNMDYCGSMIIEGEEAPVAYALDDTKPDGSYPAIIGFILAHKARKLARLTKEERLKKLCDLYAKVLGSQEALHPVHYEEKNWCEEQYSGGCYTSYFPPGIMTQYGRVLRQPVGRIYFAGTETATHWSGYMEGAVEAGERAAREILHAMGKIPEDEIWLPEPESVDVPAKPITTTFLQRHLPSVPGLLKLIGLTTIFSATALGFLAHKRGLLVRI
T1 sequence (P21398 whole entry): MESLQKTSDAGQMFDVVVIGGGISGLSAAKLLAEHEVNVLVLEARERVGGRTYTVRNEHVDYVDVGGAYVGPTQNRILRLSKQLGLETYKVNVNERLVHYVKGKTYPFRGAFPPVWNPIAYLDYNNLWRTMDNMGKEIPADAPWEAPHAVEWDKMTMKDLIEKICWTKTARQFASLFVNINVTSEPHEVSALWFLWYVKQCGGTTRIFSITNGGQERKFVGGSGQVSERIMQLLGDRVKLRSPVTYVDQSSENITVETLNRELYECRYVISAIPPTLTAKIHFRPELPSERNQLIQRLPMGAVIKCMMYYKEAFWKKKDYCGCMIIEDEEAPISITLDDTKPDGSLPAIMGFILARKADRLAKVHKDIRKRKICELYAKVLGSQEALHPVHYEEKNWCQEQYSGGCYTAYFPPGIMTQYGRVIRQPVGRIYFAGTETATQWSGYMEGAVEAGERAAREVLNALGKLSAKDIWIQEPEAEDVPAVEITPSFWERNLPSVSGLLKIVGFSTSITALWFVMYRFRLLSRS
Outline: (§1)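 Bovine MAO, a mixed A/B isozyme preparation, commercial. Oxygen monitor assay in 0.1 M potassium phosphate pH 7.2, air-saturated, 37 °C. kcat and Km from computer fit to hyperbolic Michaelis-Menten equation. kcat based on total protein, assuming MW 290 000.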

[1] = molecular target: T2, Dopamine beta-hydroxylase (Bos taurus) (UniProt P15101); assay: Compound was evaluated as substrate for Dopamine beta hydroxylase (DBH) from bovine adrenals and the enzymatic kinetic constant was reported as Kcat
T2 sequence (whole entry): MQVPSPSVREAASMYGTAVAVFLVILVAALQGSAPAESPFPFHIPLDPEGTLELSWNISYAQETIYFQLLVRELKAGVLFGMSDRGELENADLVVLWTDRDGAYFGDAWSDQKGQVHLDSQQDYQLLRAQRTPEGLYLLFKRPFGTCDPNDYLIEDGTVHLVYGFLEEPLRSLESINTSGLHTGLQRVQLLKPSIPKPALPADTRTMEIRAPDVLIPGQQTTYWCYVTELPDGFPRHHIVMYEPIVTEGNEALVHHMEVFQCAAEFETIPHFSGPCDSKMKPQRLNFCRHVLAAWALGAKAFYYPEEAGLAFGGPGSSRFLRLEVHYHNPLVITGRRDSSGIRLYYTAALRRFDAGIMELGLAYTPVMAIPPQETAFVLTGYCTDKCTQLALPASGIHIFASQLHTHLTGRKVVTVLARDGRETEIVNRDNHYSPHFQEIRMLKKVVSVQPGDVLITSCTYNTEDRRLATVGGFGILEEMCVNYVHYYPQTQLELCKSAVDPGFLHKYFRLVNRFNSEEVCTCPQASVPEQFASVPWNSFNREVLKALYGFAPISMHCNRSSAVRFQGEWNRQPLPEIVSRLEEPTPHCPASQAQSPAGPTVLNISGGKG

[2] = Ratio of the kinetic parameter Kcat to the Km on substrate dopamine monoamine oxidase
Monoamine oxidase [3] = molecular target: T3, Monoamine oxidase (Bos taurus, UniProt P56560+P21398); assay: Compound was evaluated as substrate for monoamine oxidase (MAO) from bovine […] and the enzymatic kinetic constant was reported as Kcat; format: protein assay; details: cattle; outline: as §1
T3 sequence (P56560 whole entry): T1 sequence (P56560 whole entry)
T3 sequence (P21398 whole entry): T1 sequence (P21398 whole entry)

[4] = Ratio of the kinetic parameter Kcat to the Km on substrate […] from bovine adrenals; format: tissue-based; details: Adrenal gland
Monoamine oxidase [5] = molecular target: T3, Monoamine oxidase; assay: Compound was evaluated as substrate for monoamine oxidase (MAO) from bovine […] and the enzymatic kinetic constant was reported as Km; c = Compounds displayed no trace of substrate activity even at high enzyme concentrations; format: protein assay; details: cattle; outline: as §1
Monoamine oxidase [6] = molecular target: T3, Monoamine oxidase; assay: Compound was evaluated as substrate for monoamine oxidase (MAO) from bovine […] and the enzymatic kinetic constant was reported as Kcat; c = Compounds displayed no trace of substrate activity even at high enzyme concentrations; format: protein assay; details: cattle; outline: as §1
[7] = Ratio of the kinetic parameter Kcat to the Km on substrate dopamine monoamine oxidase; c = Compounds displayed no trace of substrate activity even at high enzyme concentrations
[8] = substrate: CC(N)CSc1ccc(O)cc1; assay: (§2) Compound was evaluated as substrate for Dopamine beta hydroxylase (DBH) from bovine adrenals and the enzymatic kinetic constant was reported as Km; format: tissue-based; details: Adrenal gland
[9] = substrate: NCCc1ccccc1; assay: as §2; format: tissue-based; details: Adrenal gland
[10] = substrate: NCCc1ccc(O)cc1; assay: as §2; format: tissue-based; details: Adrenal gland
[11] = substrate: NCCCc1ccccc1; assay: as §2; format: tissue-based; details: Adrenal gland
[12] = substrate: CC(N)CSc1ccccc1; assay: as §2; format: tissue-based; details: Adrenal gland
[13] = substrate: NCCSc1ccc(O)cc1; assay: as §2; format: tissue-based; details: Adrenal gland
[14] = substrate: NCCSc1ccccc1; assay: as §2; format: tissue-based; details: Adrenal gland

`NCCCc1ccccc1` showed a Km (monoamine oxidase (MAO)) of 0.29 mM, a k cat [1] of 12 s⁻¹ and a Ratio [2] of 580 M⁻¹ s⁻¹. For the same molecule, the k cat (Monoamine oxidase [3]) was 0.17 s⁻¹ and the Ratio [4] was 590 M⁻¹ s⁻¹.

Molecule `NCCc1ccccc1` [PHENETHYLAMINE] has a Km (monoamine oxidase (MAO)) of 2.2 mM, a k cat [1] of 65 s⁻¹ and a Ratio [2] of 100 M⁻¹ s⁻¹. For the same molecule, the k cat (Monoamine oxidase [3]) was 0.23 s⁻¹ and the Ratio [4] was 9300 M⁻¹ s⁻¹.

For `CC(N)CSc1ccc(O)cc1` (racemic), the Km (Monoamine oxidase [5]) was “No activity”, the k cat [1] was 44 s⁻¹ and the k cat (Monoamine oxidase [6]) was “No activity”. For the same molecule, the Ratio [4] was 6700 M⁻¹ s⁻¹ and the Ratio [7] was “No activity”.

`NCCc1ccc(O)cc1` showed a k cat [1] of 85 s⁻¹ and a Ratio [4] of 42000 M⁻¹ s⁻¹.

For `NCCSc1ccccc1`, the Km (monoamine oxidase (MAO)) was 0.055 mM, the k cat [1] was 39 s⁻¹ and the Ratio [2] was 7300 M⁻¹ s⁻¹. It also gave a k cat (Monoamine oxidase [3]) of 0.43 s⁻¹ and a Ratio [4] of 2300 M⁻¹ s⁻¹.

In the case of `CC(N)CSc1ccccc1` (racemic), the Km (Monoamine oxidase [5]) is reported as “No activity”, the k cat [1] is reported as 20 s⁻¹ and the k cat (Monoamine oxidase [6]) is reported as “No activity”. The Ratio [4] was 1000 M⁻¹ s⁻¹ and the Ratio [7] was “No activity”.

`NCCSc1ccc(O)cc1` gave a Km (monoamine oxidase (MAO)) of 0.049 mM, a k cat [1] of 36 s⁻¹ and a Ratio [2] of 4500 M⁻¹ s⁻¹. For the same molecule, the k cat (Monoamine oxidase [3]) was 0.22 s⁻¹ and the Ratio [4] was 8300 M⁻¹ s⁻¹.

B1: Dopamine beta-hydroxylase (Bos taurus), P15101 (protein)
chain: T2 sequence (whole entry)
Work on B1 yielded a Km [8] of 6.5 mM, a Km [9] of 7 mM and a Km [10] of 2 mM. It also gave a Km [11] of 20.4 mM, a Km [12] of 19.1 mM and a Km [13] of 4.4 mM. For the same molecule, the Km [14] was 17.2 mM.
